ChEMBL document CHEMBL4152388, “Structure-Activity Relationships in Metal-Binding Pharmacophores for Influenza Endonuclease” (J Med Chem, 2018)
Activity calls are given as the source filed them. The rule behind the calls is not given here.

Columns and labels:
[1] = test system: Influenza A virus (A/California/04/2009(H1N1)); assay: Inhibition of Influenza A (A/California/04/2009) (H1N1) clinical isolate N-terminal truncated PA endonuclease at 500 nM using 5'-FAM/3-TAMRA quencer labeled 17-mer ssDNA-oligo as substrate measured over 45 mins by FRET assay relative to control
[2] = target: T1, Arginase-1 (Homo sapiens) (UniProt P05089); assay: Inhibition of full length human arginase 1 expressed in Escherichia coli BL21(DE3) at 200 uM using unlabeled L-arginine/L-[guanidino-14C]arginine as substrate after 5 mins by liquid scintillation counting method relative to control
T1 sequence (whole entry): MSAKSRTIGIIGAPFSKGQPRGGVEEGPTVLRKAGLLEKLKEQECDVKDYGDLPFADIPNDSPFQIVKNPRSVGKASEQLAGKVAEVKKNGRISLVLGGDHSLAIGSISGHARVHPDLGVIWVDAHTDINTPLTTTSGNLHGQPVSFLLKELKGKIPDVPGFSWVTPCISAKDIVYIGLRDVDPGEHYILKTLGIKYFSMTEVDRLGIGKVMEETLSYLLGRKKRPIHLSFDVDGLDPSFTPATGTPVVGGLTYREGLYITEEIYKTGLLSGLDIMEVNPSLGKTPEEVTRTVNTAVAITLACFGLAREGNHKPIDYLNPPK
In short: (§1)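 Single-concentration cross-inhibition screen, final inhibitor 200 μM, percent inhibition relative to positive and negative controls; run per literature protocols (Arg1, MetAP1 Mn2+ isoform, NDM-1).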

[3] = test system: Bacteria; assay: Inhibition of bacterial NDM1 at 200 uM using chromacef as substrate preincubated for 10 mins followed by substrate addition; in short: as §1
[4] = test system: Influenza A virus (A/California/04/2009(H1N1)); assay: Inhibition of Influenza A (A/California/04/2009) (H1N1) clinical isolate N-terminal truncated PA endonuclease at 500 nM using 5'-FAM/3-TAMRA quencer labeled 17-mer ssDNA-oligo as substrate measured over 45 mins in presence of up to 25 mM metal ions by FRET assay relative to control
[5] = target: Human immunodeficiency virus type 1 integrase (Human immunodeficiency virus 1) (UniProt Q7ZJM1); assay: Inhibition of recombinant HIV1 integrase 3'-processing activity at 200 uM using 5'-end [32P]-labeled oligonucleotide substrate after 60 mins by densitometric analysis relative to control
[6] = target: Human immunodeficiency virus type 1 integrase (Human immunodeficiency virus 1) (UniProt Q7ZJM1); assay: Inhibition of recombinant HIV1 integrase strand transfer activity at 200 uM using 5'-end [32P]-labeled oligonucleotide substrate after 60 mins by densitometric analysis relative to control
[7] = target: Carbonic anhydrase 2 (Homo sapiens) (UniProt P00918); assay: Inhibition of human carbonic anhydrase 2 at 200 uM using p-nitrophenyl acetate as substrate preincubated for 15 mins followed by substrate addition and measured every 1 min for 20 mins
In short: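 Single-point screen at 200 μM, percent inhibition relative to positive and negative controls, following literature protocols.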

[8] = target: 72 kDa type IV collagenase (Homo sapiens) (UniProt P08253); assay: Inhibition of recombinant human MMP2 at 200 uM using Mca-Pro-Leu-Gly-Leu-Dpa-Ala-Arg-NH2.AcOH as substrate preincubated for 30 mins followed by substrate addition and measured every min for 20 mins by fluorescence assay
[9] = target: Lactoylglutathione lyase (Homo sapiens) (UniProt Q04760); assay: Inhibition of human glyoxalase 1 at 200 uM relative to control
[10] = target: T2, Protein deacetylase HDAC6 (Homo sapiens) (UniProt Q9UBN7); assay: Inhibition of N-terminal GST-tagged recombinant full length human HDAC6 expressed in baculovirus infected Sf9 insect cells at 200 uM using HDAC substrate 3 after 30 mins by fluorescence assay relative to control
T2 sequence (whole entry): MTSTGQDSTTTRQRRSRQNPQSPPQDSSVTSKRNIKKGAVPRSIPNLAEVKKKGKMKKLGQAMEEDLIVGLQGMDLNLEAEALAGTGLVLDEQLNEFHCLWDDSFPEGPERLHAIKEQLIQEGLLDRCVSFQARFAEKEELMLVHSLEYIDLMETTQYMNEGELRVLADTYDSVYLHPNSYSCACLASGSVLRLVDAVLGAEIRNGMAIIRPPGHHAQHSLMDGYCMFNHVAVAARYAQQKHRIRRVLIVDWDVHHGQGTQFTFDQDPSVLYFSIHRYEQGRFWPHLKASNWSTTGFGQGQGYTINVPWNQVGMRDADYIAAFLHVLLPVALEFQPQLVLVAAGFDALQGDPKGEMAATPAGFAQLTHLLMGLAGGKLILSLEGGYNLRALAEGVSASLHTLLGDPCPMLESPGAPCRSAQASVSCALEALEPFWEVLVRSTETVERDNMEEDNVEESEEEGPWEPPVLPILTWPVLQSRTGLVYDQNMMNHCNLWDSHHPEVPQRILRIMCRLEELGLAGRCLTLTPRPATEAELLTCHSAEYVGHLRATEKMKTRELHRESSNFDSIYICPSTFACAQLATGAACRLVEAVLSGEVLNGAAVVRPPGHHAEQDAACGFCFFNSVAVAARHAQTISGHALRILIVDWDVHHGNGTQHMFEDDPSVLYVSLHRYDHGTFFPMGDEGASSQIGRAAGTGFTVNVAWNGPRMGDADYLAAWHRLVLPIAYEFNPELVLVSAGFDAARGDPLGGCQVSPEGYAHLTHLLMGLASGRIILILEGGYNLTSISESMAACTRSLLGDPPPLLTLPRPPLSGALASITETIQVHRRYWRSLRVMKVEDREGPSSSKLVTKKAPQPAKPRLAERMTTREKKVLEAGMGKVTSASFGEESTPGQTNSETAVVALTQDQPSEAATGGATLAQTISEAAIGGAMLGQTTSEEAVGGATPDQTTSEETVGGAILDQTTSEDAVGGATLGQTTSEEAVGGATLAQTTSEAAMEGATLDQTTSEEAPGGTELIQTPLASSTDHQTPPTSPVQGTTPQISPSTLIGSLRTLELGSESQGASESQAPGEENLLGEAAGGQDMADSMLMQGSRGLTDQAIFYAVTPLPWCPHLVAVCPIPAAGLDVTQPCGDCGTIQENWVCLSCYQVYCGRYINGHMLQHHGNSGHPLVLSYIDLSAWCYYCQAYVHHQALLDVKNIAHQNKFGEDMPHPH

[11] = Inhibition of Influenza A (A/California/04/2009) (H1N1) clinical isolate N-terminal truncated PA endonuclease using 5'-FAM/3-TAMRA quencer labeled 17-mer ssDNA-oligo as substrate measured over 45 mins by FRET assay; parameters: species or system Influenza A virus (A/California/04/2009(H1N1))
In short: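 Cleavage of a 5'-FAM/3'-TAMRA 17-mer ssDNA substrate (200 nM) by influenza PA endonuclease (4 nM) in 20 mM Tris, 150 mM NaCl, 2 mM MnCl2, 10 mM β-mercaptoethanol, 0.2% Triton-X100, pH 8.0.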

Sequence of Human immunodeficiency virus type 1 integrase (Human immunodeficiency virus 1) (Q7ZJM1 as listed by the source): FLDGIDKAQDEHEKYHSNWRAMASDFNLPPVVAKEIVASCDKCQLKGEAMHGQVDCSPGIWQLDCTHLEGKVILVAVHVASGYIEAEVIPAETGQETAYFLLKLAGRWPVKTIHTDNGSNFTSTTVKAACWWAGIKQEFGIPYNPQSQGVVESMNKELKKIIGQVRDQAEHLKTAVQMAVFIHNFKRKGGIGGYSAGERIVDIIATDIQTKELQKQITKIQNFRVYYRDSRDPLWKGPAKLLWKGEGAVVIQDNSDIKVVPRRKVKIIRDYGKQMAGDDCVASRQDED
Sequence of 72 kDa type IV collagenase (Homo sapiens) (P08253 110-660 limits assumed): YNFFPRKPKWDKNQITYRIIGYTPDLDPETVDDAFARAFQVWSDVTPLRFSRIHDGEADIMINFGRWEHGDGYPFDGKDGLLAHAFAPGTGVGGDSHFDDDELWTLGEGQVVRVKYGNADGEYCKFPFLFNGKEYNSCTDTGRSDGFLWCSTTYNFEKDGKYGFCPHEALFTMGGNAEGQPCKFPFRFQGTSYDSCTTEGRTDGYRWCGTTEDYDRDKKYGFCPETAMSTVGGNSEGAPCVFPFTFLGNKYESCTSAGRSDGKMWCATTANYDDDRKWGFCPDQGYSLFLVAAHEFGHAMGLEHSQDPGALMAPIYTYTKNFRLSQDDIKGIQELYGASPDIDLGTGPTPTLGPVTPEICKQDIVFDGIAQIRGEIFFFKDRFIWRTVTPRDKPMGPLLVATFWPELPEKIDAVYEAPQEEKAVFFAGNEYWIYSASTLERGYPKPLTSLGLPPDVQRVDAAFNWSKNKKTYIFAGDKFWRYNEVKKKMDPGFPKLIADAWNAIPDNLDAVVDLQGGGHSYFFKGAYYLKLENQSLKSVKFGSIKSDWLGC
Sequence of Lactoylglutathione lyase (Homo sapiens) (Q04760 2-184 limits assumed): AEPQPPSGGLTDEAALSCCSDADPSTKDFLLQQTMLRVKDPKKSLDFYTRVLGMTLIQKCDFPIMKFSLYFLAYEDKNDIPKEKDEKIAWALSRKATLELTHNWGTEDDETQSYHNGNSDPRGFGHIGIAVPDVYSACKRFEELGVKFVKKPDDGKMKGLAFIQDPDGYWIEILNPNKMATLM

Structure (SMILES)	inhibition [1] [%]	inhibition [2] [%]	inhibition [3] [%]	further results
O=C(O)c1cccc(=O)n1O	9	2	25	–
Cc1cc(=O)c(O)c(C(=O)O)[nH]1	97	24	6	inhibition [4]: Active
Cc1cc(=O)c(O)c(C(=O)O)o1	96	8	12 to 13	inhibition [5]: inactive; inhibition [6]: 37%; inhibition [7]: inactive; inhibition [8]: 11%; inhibition [9]: 11%; inhibition [10]: inactive; inhibition [4]: Active
Cc1cc(=O)c(O)c(-c2ncco2)o1	88	0	8	–
N/C(=N\O)c1[nH]ccc(=O)c1O	15	83	43	–
O=C1c2c(O)cccc2Cc2cccc(O)c21	18	41	6	–
O=C(O)c1cccc(C(=O)O)n1 [DIPICOLINIC ACID]	–	–	–	IC50 [11]: > 500000 nM; pIC50 [11]: < 3.3
O=C(O)c1occc(=O)c1O	94	1	4	–
CNC(=O)c1cc(C)[nH]c(=O)c1O	7	5	8	–
Cc1nc(-c2[nH]ccc(=O)c2O)no1	30	6	3	–
O=C(O)c1ccc2cccc(O)c2[n+]1[O-]	5	16	87	–
Cc1cc(=O)c(O)c(C(=O)O)n1O	81	12	22	–
Cc1cc(O)c(=O)c(O)cc1C(=O)O	98	32	61	–
Cc1nc(C(=O)O)c(O)c(=O)[nH]1	28	0	3	–
Oc1cccc(O)c1O [PYROGALLOL]	21	49	63	IC50 [11]: 1700 nM; pIC50 [11]: 5.8
O=C(O)c1ccc2cccnc2c1O	67	22	10	–
Cc1cc(C(=O)O)c(O)c(=O)[nH]1	44	8	9	–
O=C(O)c1cccc(O)c1O	15	82	15	–
Cc1cc(=S)c(O)c(C(=O)O)o1	46	9	84	–
Cc1cc(=O)c(O)c(C(N)=O)o1	30	5	8	–
O=c1c(O)ccccc1O	95	92	92	–
Cc1occ(O)c(=O)c1C(=O)O	21	5	15	–
CNC(=O)c1oc(C)cc(=O)c1O	22	8	6	–
Nc1cccc(C(=O)O)c1O	0	11	7	–
Cc1cc(=O)c(O)c(C(=O)O)n1C	21	2	1	–
O=c1cc[nH]c(-c2nnn[nH]2)c1O	96	7	99	–
